Results published in ChEMBL document CHEMBL1921722, “In vitro and in vivo evaluation of select kahalalide F analogs with antitumor and antifungal activities” (Bioorg Med Chem, 2011).

Experiments:
Assay type in all cases: functional
HT-29 [1] = experiment: Cytotoxicity against human HT-29 cells assessed as cell growth at 800 nM by sulforhodamine B assay relative to control; details: read-out: Activity
NCI-H226 [2] = experiment: Cytotoxicity against human NCI-H226 cells by sulforhodamine B assay
Outline: (§1)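 NCI Developmental Therapeutics Program 60-cell-line human tumor panel screen, run at NCI. A single-concentration pre-screen was followed by a five-concentration dose-response in 10-fold steps. GI50 is the concentration that reduces growth of treated cells to half that of untreated control cells. TGI is the concentration that completely halts growth.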

OVCAR-3 [3] = experiment: Cytotoxicity against human OVCAR3 cells assessed as cell growth at 8 nM by sulforhodamine B assay relative to control; details: read-out: Activity
MDA-MB-435 = experiment: Cytotoxicity against human MDA-MB-435 cells by sulforhodamine B assay; outline: as §1
K562 = experiment: Cytotoxicity against human K562 cells by sulforhodamine B assay; outline: as §1
OVCAR-4 = experiment: Cytotoxicity against human OVCAR4 cells assessed as cell growth at 8 nM by sulforhodamine B assay relative to control; details: read-out: Activity
UACC-257 [4] = experiment: Cytotoxicity against human UACC257 cells assessed as cell growth at 80 nM by sulforhodamine B assay relative to control; details: read-out: Activity
A549 [5] = experiment: Cytotoxicity against human A549 cells assessed as cell growth at 8 nM by sulforhodamine B assay relative to control; details: read-out: Activity
Outline: (§2)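 Run at NCI in the DTP 60-cell-line human tumor panel by standard procedure. Compounds were first screened at a single concentration, then tested at five tenfold-spaced concentrations. GI50 is the concentration reducing treated-cell growth to half that of untreated controls; TGI is the concentration completely halting growth.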

ACHN [6] = experiment: Cytotoxicity against human ACHN cells assessed as cell growth at 8 uM by sulforhodamine B assay relative to control; details: read-out: Activity; outline: as §2
UACC-257 [7] = experiment: Cytotoxicity against human UACC257 cells assessed as cell growth at 8 nM by sulforhodamine B assay relative to control; details: read-out: Activity
TK-10 [8] = experiment: Cytotoxicity against human TK10 cells assessed as cell growth at 8 nM by sulforhodamine B assay relative to control; details: read-out: Activity
RPMI-8226 [9] = experiment: Cytotoxicity against human RPMI8226 cells assessed as cell growth at 8 nM by sulforhodamine B assay relative to control; details: read-out: Activity
RPMI-8226 [10] = experiment: Cytotoxicity against human RPMI8226 cells by sulforhodamine B assay; outline: as §1
DU-145 = experiment: Cytotoxicity against human DU145 cells by sulforhodamine B assay
Outline: (§3)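 Run by the NCI Developmental Therapeutics Program on its 60-line human tumour cell panel using the standard procedure. Compounds went through a single-concentration prescreen first, and those active by NCI criteria went on to a five-concentration growth-inhibition test. GI50 is the concentration that cuts growth of treated cells to half that of untreated control cells.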

NCI-H23 = experiment: Cytotoxicity against human NCI-H23 cells by sulforhodamine B assay; outline: as §1
NCI-H460 [11] = experiment: Cytotoxicity against human NCI-H460 cells assessed as cell growth at 80 nM by sulforhodamine B assay relative to control; details: read-out: Activity
ACHN [12] = experiment: Cytotoxicity against human ACHN cells assessed as cell growth at 80 uM by sulforhodamine B assay relative to control; details: read-out: Activity; outline: as §2
NCI/ADR-RES = experiment: Cytotoxicity against human NCI/ADR-RES cells assessed as cell growth at 80 nM by sulforhodamine B assay relative to control; details: read-out: Activity
SNB-75 [13] = experiment: Cytotoxicity against human SNB75 cells assessed as cell growth at 8 nM by sulforhodamine B assay relative to control; details: read-out: Activity
NCI-H226 [14] = experiment: Cytotoxicity against human NCI-H226 cells assessed as cell growth at 8 nM by sulforhodamine B assay relative to control; details: read-out: Activity
KM12 [15] = experiment: Cytotoxicity against human KM12 cells assessed as cell growth at 80 uM by sulforhodamine B assay relative to control; details: read-out: Activity
HCT-15 = experiment: Cytotoxicity against human HCT15 cells by sulforhodamine B assay; outline: as §3
KM12 [16] = experiment: Cytotoxicity against human KM12 cells assessed as cell growth at 8 nM by sulforhodamine B assay relative to control; details: read-out: Activity
TK-10 [17] = experiment: Cytotoxicity against human TK10 cells by sulforhodamine B assay; outline: as §1
NCI-H460 [18] = experiment: Cytotoxicity against human NCI-H460 cells assessed as cell growth at 8 nM by sulforhodamine B assay relative to control; details: read-out: Activity
U-251 [19] = experiment: Cytotoxicity against human U251 cells assessed as cell growth at 8 nM by sulforhodamine B assay relative to control; details: read-out: Activity
MDA-MB-231 = experiment: Cytotoxicity against human MDA-MB-231 cells assessed as cell growth at 800 nM by sulforhodamine B assay relative to control; details: read-out: Activity
A549 [20] = experiment: Cytotoxicity against human A549 cells assessed as cell growth at 800 nM by sulforhodamine B assay relative to control; details: read-out: Activity; outline: as §2
SNB-75 [21] = experiment: Cytotoxicity against human SNB75 cells assessed as cell growth at 80 nM by sulforhodamine B assay relative to control; details: read-out: Activity
NCI-H522 = experiment: Cytotoxicity against human NCI-H522 cells assessed as cell growth at 8 nM by sulforhodamine B assay relative to control; details: read-out: Activity
SK-OV-3 = experiment: Cytotoxicity against human SKOV3 cells assessed as cell growth at 80 nM by sulforhodamine B assay relative to control; details: read-out: Activity
M14 = experiment: Cytotoxicity against human M14 cells assessed as cell growth at 80 uM by sulforhodamine B assay relative to control; details: read-out: Activity
OVCAR-3 [22] = experiment: Cytotoxicity against human OVCAR3 cells assessed as cell growth at 80 nM by sulforhodamine B assay relative to control; details: read-out: Activity
U-251 [23] = experiment: Cytotoxicity against human U251 cells assessed as cell growth at 800 nM by sulforhodamine B assay relative to control; details: read-out: Activity
COLO 205 [24] = experiment: Cytotoxicity against human COLO205 cells assessed as cell growth at 800 nM by sulforhodamine B assay relative to control; details: read-out: Activity; outline: as §2
MCF7 = experiment: Cytotoxicity against human MCF7 cells assessed as cell growth at 800 nM by sulforhodamine B assay relative to control; details: read-out: Activity
HCT-116 = experiment: Cytotoxicity against human HCT116 cells assessed as cell growth at 8 uM by sulforhodamine B assay relative to control; details: read-out: Activity
HT-29 [25] = experiment: Cytotoxicity against human HT-29 cells assessed as cell growth at 80 nM by sulforhodamine B assay relative to control; details: read-out: Activity
COLO 205 [26] = experiment: Cytotoxicity against human COLO205 cells assessed as cell growth at 8 nM by sulforhodamine B assay relative to control; details: read-out: Activity; outline: as §2

Question: Which growth at 0.8 µM (HT-29 [1]) does the source give for `C/C=C1\NC(=O)[C@H](Cc2ccccc2)NC(=O)[C@@H](C(C)C)NC(=O)[C@@H]([C@@H](C)CC)NC(=O)[C@H](NC(=O)[C@H](NC(=O)[C@H](CCCNCc2ccc(F)c(C)c2)NC(=O)[C@H]2CCCN2C(=O)[C@H](NC(=O)[C@@H](NC(=O)[C@@H](NC(=O)[C@H](NC(=O)CCCC(C)C)C(C)C)[C@@H](C)O)C(C)C)C(C)C)[C@@H](C)CC)[C@@H](C)OC(=O)[C@H](C(C)C)NC1=O` here?
Answer: -52%

Question: What about the GI50 (NCI-H226 [2]) of the same molecule?
Answer: 1.48 µM

Question: What about the TGI (NCI-H226 [2]; read-out: pTGI (converted)) of the same molecule?
Answer: 3.02 µM

Question: And the growth at 0.008 µM (OVCAR-3 [3])?
Answer: 105%

Question: And the GI50 (MDA-MB-435)?
Answer: 1.15 µM

Question: And the TGI (MDA-MB-435; read-out: pTGI (converted))?
Answer: 2.19 µM

Question: And the GI50 (K562)?
Answer: 1.82 µM

Question: And the CC50 (K562; read-out: pLC50 (the source's name) (converted))?
Answer: > 75.9 µM

Question: And the TGI (K562; read-out: pTGI (converted))?
Answer: 3.89 µM

Question: What about the growth at 0.008 µM (OVCAR-4) of the same molecule?
Answer: 100%

Question: And the growth at 0.08 µM (UACC-257 [4])?
Answer: 101%

Question: What about the growth at 0.008 µM (A549 [5]) of the same molecule?
Answer: 100%

Question: What about the growth at 8 µM (ACHN [6]) of the same molecule?
Answer: -97%

Question: And the growth at 0.008 µM (UACC-257 [7])?
Answer: 102%

Question: What about the growth at 0.008 µM (TK-10 [8]) of the same molecule?
Answer: 112%

Question: And the growth at 0.008 µM (RPMI-8226 [9])?
Answer: 128%

Question: What about the GI50 (RPMI-8226 [10]; read-out: GI50) of the same molecule?
Answer: 0.885 µM

Question: And the TGI (RPMI-8226 [10]; read-out: TGI)?
Answer: 2.26 µM

Question: And the GI50 (RPMI-8226 [10]; read-out: pGI50 (converted))?
Answer: 0.891 µM

Question: What about the TGI (RPMI-8226 [10]; read-out: pTGI (converted)) of the same molecule?
Answer: 2.24 µM

Question: What about the LC50 (DU-145) of the same molecule?
Answer: 0.468 µM

Question: What about the GI50 (DU-145; read-out: GI50) of the same molecule?
Answer: 0.123 µM

Question: And the TGI (DU-145; read-out: TGI)?
Answer: 0.24 µM

Question: What about the GI50 (DU-145; read-out: pGI50 (converted)) of the same molecule?
Answer: 0.123 µM

Question: And the TGI (DU-145; read-out: pTGI (converted))?
Answer: 0.24 µM

Question: What about the GI50 (NCI-H23) of the same molecule?
Answer: 1.41 µM

Question: And the LC50 (NCI-H23)?
Answer: 5.25 µM

Question: What about the TGI (NCI-H23; read-out: pTGI (converted)) of the same molecule?
Answer: 2.75 µM

Question: And the growth at 0.08 µM (NCI-H460 [11])?
Answer: 104%

Question: And the growth at 80 µM (ACHN [12])?
Answer: -100%

Question: What about the growth at 0.08 µM (NCI/ADR-RES) of the same molecule?
Answer: 88%

Question: And the growth at 0.008 µM (SNB-75 [13])?
Answer: 112%

Question: What about the growth at 0.008 µM (NCI-H226 [14]) of the same molecule?
Answer: 101%

Question: And the growth at 80 µM (KM12 [15])?
Answer: -36%

Question: What about the LC50 (HCT-15) of the same molecule?
Answer: 1.38 µM

Question: What about the GI50 (HCT-15; read-out: GI50) of the same molecule?
Answer: 0.181 µM

Question: What about the TGI (HCT-15; read-out: TGI) of the same molecule?
Answer: 0.419 µM

Question: And the GI50 (HCT-15; read-out: pGI50 (converted))?
Answer: 0.182 µM

Question: And the TGI (HCT-15; read-out: pTGI (converted))?
Answer: 0.417 µM

Question: And the growth at 0.008 µM (KM12 [16])?
Answer: 107%

Question: And the GI50 (TK-10 [17])?
Answer: 1.48 µM

Question: What about the TGI (TK-10 [17]; read-out: pTGI (converted)) of the same molecule?
Answer: 2.88 µM

Question: What about the growth at 0.008 µM (NCI-H460 [18]) of the same molecule?
Answer: 104%

Question: And the growth at 0.008 µM (U-251 [19])?
Answer: 96%

Question: What about the growth at 0.8 µM (MDA-MB-231) of the same molecule?
Answer: 91%

Question: What about the growth at 0.8 µM (A549 [20]) of the same molecule?
Answer: -40%

Question: What about the growth at 0.08 µM (SNB-75 [21]) of the same molecule?
Answer: 115%

Question: What about the growth at 0.008 µM (NCI-H522) of the same molecule?
Answer: 104%

Question: What about the growth at 0.08 µM (SK-OV-3) of the same molecule?
Answer: 105%

Question: And the growth at 80 µM (M14)?
Answer: -49%

Question: And the growth at 0.08 µM (OVCAR-3 [22])?
Answer: 88%

Question: And the growth at 0.8 µM (U-251 [23])?
Answer: 27%

Question: What about the growth at 0.8 µM (COLO 205 [24]) of the same molecule?
Answer: -66%

Question: What about the growth at 0.8 µM (MCF7) of the same molecule?
Answer: 80%

Question: What about the growth at 8 µM (HCT-116) of the same molecule?
Answer: -100%

Question: What about the growth at 0.08 µM (HT-29 [25]) of the same molecule?
Answer: 102%

Question: And the growth at 0.008 µM (COLO 205 [26])?
Answer: 99%
